Assay results taken from ChEMBL document CHEMBL2406929, “An optimized pyrimidinol multifunctional radical quencher” (ACS Med Chem Lett, 2013).
Activity calls are given as the source filed them. The rule behind the calls is not given here.

Legend:
[1] = species on record: Homo sapiens; assay: Decrease in mitochondrial ATP level in CoQ10-deficient human Friedreich's ataxia lymphocytes at 5 uM after 6 days by bioluminescence assay; type: functional
[2] = species on record: Homo sapiens; assay: Decrease in total ATP level in CoQ10-deficient human GM17932 cells after 48 hrs by bioluminescence assay; type: functional
Outline: (§1)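 Total cellular ATP measured in CoQ10-deficient and FRDA lymphocytes grown in glucose-free medium supplemented with galactose, so that cells rely on oxidative phosphorylation. Compounds tested at 5, 10 and 25 μM for 48 h, added from DMSO (final <0.5%). ATP expressed as % of untreated control.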

[3] = Effect on total ATP level in CoQ10-deficient human GM17932 cells at 25 uM after 48 hrs by bioluminescence assay relative to control; type: functional; outline: as §1
[4] = Effect on total ATP level in CoQ10-deficient human GM17932 cells at 10 uM after 48 hrs by bioluminescence assay relative to control; type: functional; outline: as §1
[5] = species on record: Homo sapiens; assay: Cytoprotective activity against diethyl maleate-induced loss of mitochondrial membrane integrity in human Friedreich's ataxia lymphocytes at 100 nM incubated overnight prior to diethyl maleate-treatment measured after 140 mins by TMRM staining-based FACS flow cytometric analysis relative to control; type: functional
Outline: (§2)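 Δψm in FRDA lymphocytes after diethyl maleate treatment. Cells stained with 250 nM TMRM and analyzed by flow cytometry on the FL2-H channel, 10,000 events per sample. Result is the % of cells with intact Δψm (top-right quadrant). FCCP uncoupler used as positive control. Final DMSO <0.5%. Means ± SEM of three independent experiments run in duplicate.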

[6] = Effect on total ATP level in human Friedreich's ataxia lymphocytes at 10 uM after 48 hrs by bioluminescence assay relative to control; type: functional; outline: as §1
[7] = Cytoprotective activity against BSO-induced cell death in human Friedreich's ataxia fibroblasts preincubated for 12 hrs prior to BSO-treatment measured after 48 hrs by luminescence assay
[8] = Effect on total ATP level in human Friedreich's ataxia lymphocytes at 25 uM after 48 hrs by bioluminescence assay relative to control; type: functional; outline: as §1
[9] = species on record: Homo sapiens; assay: Decrease in total ATP level in human Friedreich's ataxia lymphocytes after 48 hrs by bioluminescence assay; type: functional; outline: as §1
[10] = species on record: Homo sapiens; assay: Cytoprotective activity against diethyl maleate-induced loss of mitochondrial membrane integrity in human Friedreich's ataxia lymphocytes at 250 nM incubated overnight prior to diethyl maleate-treatment measured after 140 mins by TMRM staining-based FACS flow cytometric analysis relative to control; type: functional; outline: as §2
[11] = Effect on total ATP level in human Friedreich's ataxia lymphocytes at 5 uM after 48 hrs by bioluminescence assay relative to control; type: functional; outline: as §1
[12] = Effect on total ATP level in CoQ10-deficient human GM17932 cells at 5 uM after 48 hrs by bioluminescence assay relative to control; type: functional; outline: as §1
[13] = species on record: Homo sapiens; assay: Cytoprotective activity against diethyl maleate-induced loss of mitochondrial membrane integrity in human Friedreich's ataxia lymphocytes at 500 nM incubated overnight prior to diethyl maleate-treatment measured after 140 mins by TMRM staining-based FACS flow cytometric analysis relative to control; type: functional; outline: as §2
[14] = species on record: Homo sapiens; assay: Decrease in mitochondrial ATP level in CoQ10-deficient human Friedreich's ataxia lymphocytes at 5 uM after 6 days by bioluminescence assay in presence of 4-nitrobenzoate; type: functional
[15] = species on record: Homo sapiens; assay: Antioxidant activity in human Friedreich's ataxia lymphocytes assessed as inhibition of diethyl maleate-induced lipid peroxidation at 100 to 500 nM incubated overnight prior to diethyl maleate-treatment measured after 120 mins by C11-BODIPY581/591 staining-based FACS flow cytometric analysis; type: functional
Outline: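 Glutathione depletion by diethyl maleate in FRDA lymphocytes. Cells stained with C11-BODIPY581/591; oxidized green fluorescence read by FACS on the FL1-H channel. Lipid peroxidation taken as the increase in geometric mean fluorescence intensity relative to the untreated control, expressed as % scavenging activity. Compounds added from DMSO (final DMSO <0.5%). Mean ± SEM, n = 3.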

[16] = species on record: Homo sapiens; assay: Reversal of 4-nitrobenzoate-induced reduction in mitochondrial ATP level in CoQ10-deficient human Friedreich's ataxia lymphocytes at 10 uM after 6 days by bioluminescence assay; type: functional
[17] = species on record: Homo sapiens; assay: Reversal of 4-nitrobenzoate-induced reduction in mitochondrial ATP level in CoQ10-deficient human Friedreich's ataxia lymphocytes at 5 uM after 6 days by bioluminescence assay; type: functional

SMILES	Activity [1]	Activity [2]	Activity [3] [%]	Activity [4] [%]	Activity [5] [%]	Activity [6] [%]	EC50 [7] [nM]	Activity [8] [%]	Activity [9]	Activity [10] [%]	Activity [11] [%]	Activity [12] [%]	Activity [13] [%]	Activity [14]	inhibition [15]	Activity [16]	Activity [17]
COC1=C(OC)C(=O)C(CCCCCCCCCCO)=C(C)C1=O [IDEBENONE]	Active	Dose-dependent effect	2	46	18	46	551	3	Dose-dependent effect	26	73	80	45	Active	–	–	–
CCCCCCCCCCCCCCCCCCc1nc(N(C)C)nc(OC)c1O	–	–	96	98	39	102	266	102	–	55	101	98	73	–	Active	–	–
CCCCCCCCCCC1=C(C)C(=O)C(OC)=C(OC)C1=O [DECYLUBIQUINONE]	–	Dose-dependent effect	63	99	60	76	56	63	Dose-dependent effect	82	93	100	90	–	–	–	–
COc1nc(N(C)C)nc(CCCCCCCCCCO)c1O	–	–	54	95	32	66	345	46	–	48	80	102	68	–	Active	inactive	Active
CCCCCCCCCCCCCCCCc1nc(N(C)C)nc(OC)c1OC(C)=O	–	–	96	109	–	101	–	92	–	–	109	116	–	–	–	–	–
CCCCCCCCCCCCCCCCc1nc(N(C)C)nc(OC)c1O	–	–	90	106	81	96	25	80	–	90	108	118	92	–	Active	–	Active
CCCCCCCCCCc1nc(N(C)C)nc(OC)c1O	–	–	58	83	68	87	68	58	–	80	94	96	88	–	–	–	–
Cc1nc(N(C)C)nc(CCCCCCCCCCO)c1O	–	–	46	86	25	46	456	28	–	37	77	99	56	–	–	–	–
COc1nc(N(C)C)nc(CCCCCCCCCCOCC23CC4CC(CC(C4)C2)C3)c1O	–	–	64	97	63	103	32	72	–	82	107	105	90	–	Active	–	–
CCCCCCCCCCCCCCc1nc(N(C)C)nc(OC)c1O	–	–	65	97	77	97	22	55	–	88	109	105	92	–	Active	–	–
